# Activity calls are given as the source filed them. The calls are words filed in the database; no cut-off is given here.
# Key:
# [1] = Inhibition of Escherichia coli TrmD using S-[methyl-3H] adenosyl-L-methionine as substrate assessed as leucine-tRNA methylation after 1 hr by scintillation proximity assay
# How it was run: (§1)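 Radiometric SPA: TrmD in 50 mM HEPES pH 7.5 with 5 mM MgCl2 (E. coli and K. pneumoniae 10 nM, S. aureus 10 nM, P. aeruginosa 5 nM, H. influenzae 4 nM in enzyme reagent), mixed 1:1 with a reagent of 0.05 μM [3H]SAM, 2 μM unlabelled SAM and 2 μM synthetic E. coli leucine-tRNA. Compounds are 2-fold serial DMSO dilutions. Incubation is 1 h at room temperature.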
# [2] = Inhibition of Staphylococcus aureus TrmD using S-[methyl-3H] adenosyl-L-methionine as substrate assessed as leucine-tRNA methylation after 1 hr by scintillation proximity assay; how it was run: as §1
# [3] = Inhibition of Haemophilus influenzae TrmD using S-[methyl-3H] adenosyl-L-methionine as substrate assessed as leucine-tRNA methylation after 1 hr by scintillation proximity assay; how it was run: as §1
# [4] = biological target: T1, Histone-lysine N-methyltransferase SETD7 (Homo sapiens) (UniProt Q8WTS6); assay: Inhibition of human SET7/9 at 20 uM relative to control
# T1 sequence (whole entry): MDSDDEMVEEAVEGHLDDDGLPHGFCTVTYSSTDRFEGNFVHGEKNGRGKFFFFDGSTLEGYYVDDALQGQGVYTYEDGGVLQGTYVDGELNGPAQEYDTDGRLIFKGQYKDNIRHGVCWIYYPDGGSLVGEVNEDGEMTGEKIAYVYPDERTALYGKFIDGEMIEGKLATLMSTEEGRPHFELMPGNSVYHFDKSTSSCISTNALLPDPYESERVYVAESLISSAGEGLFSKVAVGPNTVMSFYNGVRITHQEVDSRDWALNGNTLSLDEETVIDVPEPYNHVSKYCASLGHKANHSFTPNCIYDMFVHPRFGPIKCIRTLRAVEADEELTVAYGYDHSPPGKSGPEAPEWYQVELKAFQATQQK
# [5] = Selectivity ratio for Escherichia coli TrmD over human PRMT1
# [6] = biological target: Protein arginine N-methyltransferase 1 (Homo sapiens) (UniProt Q99873); assay: Inhibition of human PRMT1 at 20 uM relative to control
# [7] = Selectivity ratio for Escherichia coli TrmD over human SET7/9
# [8] = Selectivity ratio of IC50 for Staphylococcus aureus TrmD to IC50 for Escherichia coli TrmD
# [9] = Inhibition of Acinetobacter baumannii TrmD using S-[methyl-3H] adenosyl-L-methionine as substrate assessed as leucine-tRNA methylation after 1 hr by scintillation proximity assay
# [10] = Selectivity ratio of IC50 for Escherichia coli TrmD to IC50 for Pseudomonas aeruginosa TrmD
# Klebsiella pneumoniae = assay: Inhibition of Klebsiella pneumoniae TrmD using S-[methyl-3H] adenosyl-L-methionine as substrate assessed as leucine-tRNA methylation after 1 hr by scintillation proximity assay; how it was run: as §1
# [11] = Inhibition of Pseudomonas aeruginosa TrmD using S-[methyl-3H] adenosyl-L-methionine as substrate assessed as leucine-tRNA methylation after 1 hr by scintillation proximity assay; how it was run: as §1
# [12] = biological target: T1, Histone-lysine N-methyltransferase SETD7 (Homo sapiens); assay: Inhibition of human SET7/9
# [13] = Aqueous solubility of the compound; type: physicochemical; conditions: buffer
# [14] = Dissociation constant, pKa of the compound; type: physicochemical
# Protein arginine N-methyltransferase 1 (Homo sapiens), sequence (Q99873 whole entry, looked up): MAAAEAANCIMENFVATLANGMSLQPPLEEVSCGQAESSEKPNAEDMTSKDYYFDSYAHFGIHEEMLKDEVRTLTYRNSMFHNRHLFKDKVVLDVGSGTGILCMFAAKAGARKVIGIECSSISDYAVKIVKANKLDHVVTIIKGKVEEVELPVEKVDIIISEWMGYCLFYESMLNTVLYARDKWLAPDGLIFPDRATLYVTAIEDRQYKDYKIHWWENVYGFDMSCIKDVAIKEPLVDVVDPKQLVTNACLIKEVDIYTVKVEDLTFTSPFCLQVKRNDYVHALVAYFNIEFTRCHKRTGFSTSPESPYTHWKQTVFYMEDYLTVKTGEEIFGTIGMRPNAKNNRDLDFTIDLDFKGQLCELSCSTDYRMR
Structure (SMILES),IC50 [1],IC50 [2],IC50 [3],also measured
Cc1ccc(-c2csc3ncnc(O)c23)cc1,6.9 µM,62 µM,1.7 µM,–
CC(=O)N1CCC(c2csc3nc[nH]c(=O)c23)C1 (configuration not stated),> 200 µM,> 200 µM,> 200 µM,–
O=c1[nH]cnc2[nH]nc(-c3ccccc3)c12,> 200 µM,1.4 µM,30 µM,–
O=C(NCc1ccc(CN2CCNCC2)cc1)c1csc2nc[nH]c(=O)c12,0.89 µM,7.6 µM,1.6 µM,inhibition [4]: < 10%; Selectivity ratio [5]: 50; inhibition [6]: < 10%; Selectivity ratio [7]: 50
O=C(NCc1ccc(CN2CCN(CCO)CC2)cc1)c1csc2nc[nH]c(=O)c12,0.47 µM,14 µM,1.6 µM,–
NC1CCN(Cc2ccc(CNC(=O)c3csc4nc[nH]c(=O)c34)cc2)CC1,0.18 µM,1.2 µM,0.33 µM,inhibition [4]: < 10%; Selectivity ratio [5]: 50; Ratio IC50 [8]: 5; inhibition [6]: < 10%; Selectivity ratio [7]: 50; IC50 [9]: 0.58 µM; Ratio IC50 [10]: 10; IC50 (Klebsiella pneumoniae): 0.35 µM; IC50 [11]: < 0.039 µM
NC1CCCN(Cc2ccc(CNC(=O)c3csc4nc[nH]c(=O)c34)cc2)C1 (configuration not stated),0.33 µM,5.2 µM,0.66 µM,inhibition [4]: < 10%; Selectivity ratio [5]: 50; inhibition [6]: < 10%; Selectivity ratio [7]: 50
O=C(NCc1cccnc1)c1csc2nc[nH]c(=O)c12,11 µM,73 µM,3.6 µM,–
CCCNCc1ccc(CNC(=O)c2csc3nc[nH]c(=O)c23)cc1,1 µM,6.6 µM,1 µM,–
C[C@@H](NC(=O)c1csc2nc[nH]c(=O)c12)c1ccccc1,123 µM,> 200 µM,49 µM,–
Nc1ncnc2c1ncn2[C@@H]1O[C@H](C[C@@H](N)CC[C@H](N)C(=O)O)[C@@H](O)[C@H]1O [SINEFUNGIN],11 µM,160 µM,1.9 µM,inhibition [12]: Active
C[C@H](NC(=O)c1csc2nc[nH]c(=O)c12)c1ccccc1,> 200 µM,> 200 µM,> 200 µM,–
O=c1[nH]cnc2ccc(-c3ccccc3)cc12,–,> 200 µM,11 µM,–
N=C(NCc1ccc(CNC(=O)c2csc3nc[nH]c(=O)c23)cc1)NC1CC1,0.19 µM,2.9 µM,0.49 µM,inhibition [4]: < 10%; Selectivity ratio [5]: 50; inhibition [6]: < 10%; Selectivity ratio [7]: 50
NC1CN(Cc2ccc(CNC(=O)c3csc4nc[nH]c(=O)c34)cc2)C1,0.33 µM,1.8 µM,0.33 µM,Ratio IC50 [8]: 5; IC50 [9]: 1.3 µM; Ratio IC50 [10]: 10; IC50 (Klebsiella pneumoniae): 1.3 µM; IC50 [11]: 0.25 µM
Cc1[nH]c2c(=O)n(C3CCNCC3)ccc2c1Cl,–,–,–,solubility [13]: > 500 µM
O=C1CN(Cc2ccc(CNC(=O)c3csc4nc[nH]c(=O)c34)cc2)CCN1,2.8 µM,22 µM,9.3 µM,–
Cn1cc(-c2csc3nc[nH]c(=O)c23)cn1,2.1 µM,34 µM,0.67 µM,–
O=C(NCc1ccc(CN2CCCC2)cc1)c1csc2nc[nH]c(=O)c12,0.67 µM,4.7 µM,1.1 µM,–
c1ccc2[nH]c(-c3cnco3)cc2c1,–,–,–,solubility [13]: > 500 µM
NCc1ccc(CNC(=O)c2csc3nc[nH]c(=O)c23)cc1,0.91 µM,4.3 µM,0.56 µM,inhibition [4]: < 10%; Selectivity ratio [5]: 50; Ratio IC50 [8]: 5; inhibition [6]: < 10%; Selectivity ratio [7]: 50; IC50 [9]: 0.61 µM; Ratio IC50 [10]: 10; pKa [14]: 14.4; IC50 (Klebsiella pneumoniae): 0.83 µM; IC50 [11]: 0.098 µM
CN(Cc1ccccc1)C(=O)c1csc2nc[nH]c(=O)c12,> 200 µM,> 200 µM,> 200 µM,–
O=c1[nH]cnc2[nH]cc(-c3ccccc3)c12,98 µM,2.3 µM,17 µM,–
O=C(NCc1ccc(CNCc2ncc[nH]2)cc1)c1csc2nc[nH]c(=O)c12,0.52 µM,8.2 µM,1.5 µM,inhibition [4]: < 10%; Selectivity ratio [5]: 50; Ratio IC50 [8]: 5; inhibition [6]: < 10%; Selectivity ratio [7]: 50; IC50 [9]: 0.23 µM; Ratio IC50 [10]: 10; pKa [14]: 6.5; IC50 (Klebsiella pneumoniae): 0.31 µM; IC50 [11]: 0.067 µM

Structure (SMILES),IC50 [1],IC50 [2],IC50 [3],also measured
O=C(NCc1ccc(CNCCO)cc1)c1csc2nc[nH]c(=O)c12,0.89 µM,1.8 µM,1.2 µM,–
NC(=O)c1ccc(CNC(=O)c2csc3nc[nH]c(=O)c23)cc1,4.7 µM,25 µM,7.1 µM,–
O=c1[nH]cnc2onc(-c3ccccc3)c12,4.8 µM,6.7 µM,1.1 µM,solubility [13]: > 500 µM
O=C(NCc1ccncc1)c1csc2nc[nH]c(=O)c12,19 µM,72 µM,8.2 µM,–
Oc1ncnc2scc(-c3ccccc3)c12,17 µM,11 µM,4.7 µM,–
O=c1[nH]cnc2scc(C3CCNC3)c12 (configuration not stated),> 200 µM,> 200 µM,> 200 µM,–
O=c1[nH]cnc2scc(C3CCCC3)c12,52 µM,21 µM,16 µM,–
O=C(NCc1ccc(CO)cc1)c1csc2nc[nH]c(=O)c12,5.9 µM,38 µM,10 µM,–
NCCN1CCN(Cc2ccc(CNC(=O)c3csc4nc[nH]c(=O)c34)cc2)CC1,0.4 µM,2.7 µM,0.44 µM,inhibition [4]: < 10%; Selectivity ratio [5]: 50; inhibition [6]: < 10%; Selectivity ratio [7]: 50
O=C(NCc1ccc(-c2ccccc2)cc1)c1csc2nc[nH]c(=O)c12,33 µM,105 µM,64 µM,–
O=C(NCc1ccc(CN2CCC(O)CC2)cc1)c1csc2nc[nH]c(=O)c12,0.44 µM,7.3 µM,1.3 µM,inhibition [4]: < 10%; Selectivity ratio [5]: 50; inhibition [6]: < 10%; Selectivity ratio [7]: 50
NCCNCc1ccc(CNC(=O)c2csc3nc[nH]c(=O)c23)cc1,0.44 µM,7.4 µM,0.33 µM,inhibition [4]: < 10%; Selectivity ratio [5]: 50; Ratio IC50 [8]: 5; inhibition [6]: < 10%; Selectivity ratio [7]: 50; IC50 [9]: 0.74 µM; Ratio IC50 [10]: 10; IC50 (Klebsiella pneumoniae): 0.61 µM; IC50 [11]: 0.044 µM
O=C(NCc1ccccn1)c1csc2nc[nH]c(=O)c12,139 µM,> 200 µM,8 µM,–
CN(C)Cc1ccc(CNC(=O)c2csc3nc[nH]c(=O)c23)cc1,1.8 µM,27 µM,1.2 µM,–
COc1ccc(-c2n[nH]c(N)n2)cc1,–,–,–,solubility [13]: > 500 µM
Cc1cccc2nc[nH]c(=O)c12,–,–,–,solubility [13]: > 500 µM
O=C(NCc1ccc(CN2CC[C@@H](O)C2)cc1)c1csc2nc[nH]c(=O)c12,0.29 µM,2.7 µM,0.42 µM,Ratio IC50 [8]: 5; IC50 [9]: 0.24 µM; Ratio IC50 [10]: 10; IC50 (Klebsiella pneumoniae): 0.51 µM; IC50 [11]: 0.063 µM
N=C(N)c1ccc(CNC(=O)c2csc3nc[nH]c(=O)c23)cc1,0.9 µM,5.5 µM,1.1 µM,–
O=c1[nH]cnc2sccc12,120 µM,1340 µM,144 µM,–
NCC1CCC(CNC(=O)c2csc3nc[nH]c(=O)c23)CC1 (configuration not stated),4.9 µM,12 µM,1.8 µM,–
O=C(NCc1ccc(CN2CC[C@H](O)C2)cc1)c1csc2nc[nH]c(=O)c12,0.4 µM,6.3 µM,0.6 µM,Ratio IC50 [8]: 5; IC50 [9]: 0.63 µM; Ratio IC50 [10]: 10; IC50 (Klebsiella pneumoniae): 0.63 µM; IC50 [11]: 0.12 µM
O=C(NCc1ccccc1)c1csc2nc[nH]c(=O)c12,6.5 µM,64 µM,2.6 µM,–
COCCNCc1ccc(CNC(=O)c2csc3nc[nH]c(=O)c23)cc1,1.3 µM,12 µM,1.7 µM,–

# From ChEMBL document CHEMBL2429843 (J Med Chem, 2013)
